The target of data set [1] is T1, Inhibitor of nuclear factor kappa-B kinase subunit beta (Homo sapiens, UniProt O14920).
T1 sequence (O14920 whole entry): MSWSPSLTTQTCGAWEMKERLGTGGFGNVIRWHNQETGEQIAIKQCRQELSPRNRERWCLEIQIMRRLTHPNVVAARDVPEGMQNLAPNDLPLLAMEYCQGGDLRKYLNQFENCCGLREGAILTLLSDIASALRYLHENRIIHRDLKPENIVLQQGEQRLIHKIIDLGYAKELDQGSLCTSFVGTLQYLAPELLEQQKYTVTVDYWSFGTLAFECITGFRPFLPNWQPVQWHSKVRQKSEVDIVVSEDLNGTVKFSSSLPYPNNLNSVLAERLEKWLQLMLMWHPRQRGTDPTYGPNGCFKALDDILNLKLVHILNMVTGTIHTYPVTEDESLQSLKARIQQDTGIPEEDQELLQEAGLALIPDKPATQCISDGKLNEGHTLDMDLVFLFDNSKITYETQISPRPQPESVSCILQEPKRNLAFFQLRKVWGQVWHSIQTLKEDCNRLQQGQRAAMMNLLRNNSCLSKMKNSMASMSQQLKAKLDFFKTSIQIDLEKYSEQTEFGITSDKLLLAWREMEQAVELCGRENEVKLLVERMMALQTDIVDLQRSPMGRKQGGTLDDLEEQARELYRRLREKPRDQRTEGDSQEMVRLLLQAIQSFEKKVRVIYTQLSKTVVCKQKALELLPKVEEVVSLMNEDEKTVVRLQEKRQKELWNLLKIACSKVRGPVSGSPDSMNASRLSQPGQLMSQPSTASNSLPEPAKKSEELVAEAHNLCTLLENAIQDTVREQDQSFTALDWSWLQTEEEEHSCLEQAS
Description: Inhibition of purified His-tagged IKK-beta after 15 mins.

For data set [2], the system named is Blood. Description: Antiinflammatory activity in BALB/c mouse whole blood assessed as inhibition of LPS-induced TNFalpha production by ELISA. It is filed as functional, tissue-based. The essentials: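 Mouse whole blood cell suspension stimulated with LPS (medium-only control), incubated 4 h at 37 °C in 5% CO2. Plasma then separated by centrifugation at 4 °C and TNFα measured by ELISA. IC50 derived.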
(In general: ELISA stands for enzyme-linked immunosorbent assay.)

Data set [3] can be described thus: Membrane permeability at pH 7.4 by PAMPA assay. It is filed as ADME. As to conditions: read-out: permeability. In a few lines:
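Parallel artificial membrane permeability assay run at pH 7.4. Effective permeability Pe reported in 10^-6 cm/s as the median of three tests.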
Background: The PAMPA barrier holds no transporters, so it reflects passive diffusion.

Data set [4] deals with Mus musculus. In words: Antiinflammatory activity in BALB/c mouse assessed as inhibition of LPS-induced TNFalpha production at 30 mg/kg, po after 1 hr by ELISA. The data set is classed as functional. In a few lines:
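Male BALB/c mice (7–12 weeks old) dosed orally, vehicle 0.5% methyl cellulose. LPS 0.02 mg/kg in saline given i.v. 30 min after dosing. Plasma separated at 4 °C, stored at −20 °C, and TNFα quantified by ELISA. Percent inhibition recorded.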

Data set [5] has as its system Plasma. In words: Plasma concentration in BALB/c mouse at 30 mg/kg, po after 90 mins. The data set is classed as ADME, organism-based. On the set-up: dose 30 mg/kg. In a few lines:
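Plasma concentration of compound in mice measured 90 min after a 30 mg/kg oral dose.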

The nature of data set [6]: Metabolic stability of the compound in mouse liver microsomes assessed as compound remaining at 1 uM after 30 mins. It is filed as ADME, Microsome. As to conditions: read-out: Stability. The essentials:
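Compound at 1 μM incubated 30 min with mouse liver microsomes at 0.1 mg/ml protein. Percent of parent compound remaining reported.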
(Liver microsomes are vesicles of endoplasmic reticulum, rich in cytochrome P450 enzymes.)

Data set [7] deals with ALK tyrosine kinase receptor (Homo sapiens) (UniProt Q9UM73). In words: Inhibition of ALK at 10 uM.
Data set [8] addresses Tyrosine-protein kinase JAK2 (Homo sapiens) (UniProt O60674). Description: Inhibition of JAK2 at 10 uM.
For data set [9], the target named is T2, Serine/threonine-protein kinase D2 (Homo sapiens) (UniProt Q9BZL6).
T2 sequence (whole entry): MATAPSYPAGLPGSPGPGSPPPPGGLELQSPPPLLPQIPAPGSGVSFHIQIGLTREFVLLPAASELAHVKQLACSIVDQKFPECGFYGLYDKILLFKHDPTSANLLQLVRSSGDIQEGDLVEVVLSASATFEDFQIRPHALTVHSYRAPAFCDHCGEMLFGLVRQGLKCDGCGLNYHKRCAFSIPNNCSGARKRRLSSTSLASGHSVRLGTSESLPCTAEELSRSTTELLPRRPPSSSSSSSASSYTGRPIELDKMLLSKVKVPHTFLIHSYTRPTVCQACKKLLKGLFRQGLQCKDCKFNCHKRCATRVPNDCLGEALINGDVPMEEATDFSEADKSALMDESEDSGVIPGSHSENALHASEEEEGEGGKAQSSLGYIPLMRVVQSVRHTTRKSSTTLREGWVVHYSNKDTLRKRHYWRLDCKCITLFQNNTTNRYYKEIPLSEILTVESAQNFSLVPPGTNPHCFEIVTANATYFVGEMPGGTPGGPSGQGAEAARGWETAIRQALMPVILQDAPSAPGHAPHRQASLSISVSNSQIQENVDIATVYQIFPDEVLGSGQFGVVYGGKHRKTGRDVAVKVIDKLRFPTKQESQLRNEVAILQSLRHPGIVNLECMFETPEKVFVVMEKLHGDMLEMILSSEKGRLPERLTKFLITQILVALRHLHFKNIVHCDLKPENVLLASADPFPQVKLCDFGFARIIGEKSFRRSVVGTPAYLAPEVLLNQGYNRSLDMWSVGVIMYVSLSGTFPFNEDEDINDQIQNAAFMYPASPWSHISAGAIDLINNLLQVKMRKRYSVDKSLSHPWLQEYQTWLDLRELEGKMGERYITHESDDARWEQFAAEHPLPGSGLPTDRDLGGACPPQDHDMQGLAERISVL
Description: Inhibition of PKD2 at 10 uM.

The target of data set [10] is Serine/threonine-protein kinase D3 (Homo sapiens) (UniProt O94806). In words: Inhibition of PKD3 at 0.2 uM.

The structures appear in SMILES notation. Activity calls are given as the source filed them. The rule behind the calls is not given here.

ALK tyrosine kinase receptor (Homo sapiens), sequence (Q9UM73 19-1620 limits assumed): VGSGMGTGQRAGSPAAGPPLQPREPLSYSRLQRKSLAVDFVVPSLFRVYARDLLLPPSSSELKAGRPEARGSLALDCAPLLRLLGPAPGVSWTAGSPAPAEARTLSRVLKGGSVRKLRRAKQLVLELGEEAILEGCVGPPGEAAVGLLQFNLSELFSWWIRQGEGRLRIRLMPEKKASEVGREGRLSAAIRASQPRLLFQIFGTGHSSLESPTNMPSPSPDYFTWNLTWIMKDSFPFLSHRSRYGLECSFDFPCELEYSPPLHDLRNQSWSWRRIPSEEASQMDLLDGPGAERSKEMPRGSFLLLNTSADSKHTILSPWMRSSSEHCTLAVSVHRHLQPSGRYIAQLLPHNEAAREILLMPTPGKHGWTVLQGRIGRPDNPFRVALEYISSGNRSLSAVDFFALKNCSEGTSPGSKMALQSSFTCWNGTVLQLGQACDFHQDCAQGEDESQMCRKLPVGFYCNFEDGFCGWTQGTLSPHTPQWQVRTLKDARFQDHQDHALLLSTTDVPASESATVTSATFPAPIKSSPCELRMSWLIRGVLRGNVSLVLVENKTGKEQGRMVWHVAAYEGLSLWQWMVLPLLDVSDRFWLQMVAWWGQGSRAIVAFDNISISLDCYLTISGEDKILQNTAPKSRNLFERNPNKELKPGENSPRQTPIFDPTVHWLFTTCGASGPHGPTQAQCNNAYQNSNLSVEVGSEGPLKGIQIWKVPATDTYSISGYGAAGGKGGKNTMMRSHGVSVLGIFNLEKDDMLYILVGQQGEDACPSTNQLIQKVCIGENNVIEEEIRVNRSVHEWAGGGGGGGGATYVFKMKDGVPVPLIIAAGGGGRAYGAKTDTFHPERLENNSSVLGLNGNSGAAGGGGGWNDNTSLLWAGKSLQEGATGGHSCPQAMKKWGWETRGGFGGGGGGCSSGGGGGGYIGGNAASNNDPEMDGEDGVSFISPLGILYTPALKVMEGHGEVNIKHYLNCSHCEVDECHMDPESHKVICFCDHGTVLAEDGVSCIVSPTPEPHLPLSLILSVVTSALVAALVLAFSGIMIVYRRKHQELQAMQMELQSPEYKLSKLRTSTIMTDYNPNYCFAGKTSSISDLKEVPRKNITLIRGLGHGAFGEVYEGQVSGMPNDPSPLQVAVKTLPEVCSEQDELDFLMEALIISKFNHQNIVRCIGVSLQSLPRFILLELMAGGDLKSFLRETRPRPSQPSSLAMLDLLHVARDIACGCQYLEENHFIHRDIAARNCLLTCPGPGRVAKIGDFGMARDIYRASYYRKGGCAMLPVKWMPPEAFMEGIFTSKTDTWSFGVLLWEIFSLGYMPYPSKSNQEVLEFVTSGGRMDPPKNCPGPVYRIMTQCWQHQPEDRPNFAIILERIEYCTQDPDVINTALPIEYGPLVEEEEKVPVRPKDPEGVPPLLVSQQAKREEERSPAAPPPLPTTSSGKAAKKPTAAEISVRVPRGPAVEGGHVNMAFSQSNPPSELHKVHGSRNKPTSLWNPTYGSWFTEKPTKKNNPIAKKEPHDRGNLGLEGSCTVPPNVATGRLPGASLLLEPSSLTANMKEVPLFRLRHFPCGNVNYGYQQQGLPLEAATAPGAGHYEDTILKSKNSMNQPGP
Serine/threonine-protein kinase D3 (Homo sapiens), sequence (O94806 whole entry, looked up): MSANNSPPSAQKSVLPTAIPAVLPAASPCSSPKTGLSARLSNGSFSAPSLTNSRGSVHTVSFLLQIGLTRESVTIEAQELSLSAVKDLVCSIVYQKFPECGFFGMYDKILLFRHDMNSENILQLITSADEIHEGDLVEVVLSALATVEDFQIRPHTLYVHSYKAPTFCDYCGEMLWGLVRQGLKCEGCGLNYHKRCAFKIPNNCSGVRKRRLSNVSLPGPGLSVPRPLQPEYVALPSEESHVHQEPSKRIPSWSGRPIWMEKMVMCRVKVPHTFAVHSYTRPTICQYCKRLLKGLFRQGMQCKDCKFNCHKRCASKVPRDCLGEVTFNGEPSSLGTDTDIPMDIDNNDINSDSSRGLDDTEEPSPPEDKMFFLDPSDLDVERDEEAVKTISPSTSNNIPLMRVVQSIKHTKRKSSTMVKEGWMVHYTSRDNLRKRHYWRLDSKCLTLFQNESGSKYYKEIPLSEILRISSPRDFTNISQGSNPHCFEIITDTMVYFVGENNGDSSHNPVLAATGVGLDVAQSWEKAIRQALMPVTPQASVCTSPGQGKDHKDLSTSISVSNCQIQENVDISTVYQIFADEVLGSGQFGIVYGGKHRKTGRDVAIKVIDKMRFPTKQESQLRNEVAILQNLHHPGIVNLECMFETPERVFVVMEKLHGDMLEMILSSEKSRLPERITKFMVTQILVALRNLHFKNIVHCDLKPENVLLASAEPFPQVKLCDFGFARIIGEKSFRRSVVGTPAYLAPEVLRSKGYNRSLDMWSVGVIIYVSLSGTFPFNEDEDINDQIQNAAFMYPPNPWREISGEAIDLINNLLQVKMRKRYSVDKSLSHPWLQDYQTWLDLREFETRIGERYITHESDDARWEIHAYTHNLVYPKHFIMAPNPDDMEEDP
Tyrosine-protein kinase JAK2 (Homo sapiens), sequence (O60674 whole entry): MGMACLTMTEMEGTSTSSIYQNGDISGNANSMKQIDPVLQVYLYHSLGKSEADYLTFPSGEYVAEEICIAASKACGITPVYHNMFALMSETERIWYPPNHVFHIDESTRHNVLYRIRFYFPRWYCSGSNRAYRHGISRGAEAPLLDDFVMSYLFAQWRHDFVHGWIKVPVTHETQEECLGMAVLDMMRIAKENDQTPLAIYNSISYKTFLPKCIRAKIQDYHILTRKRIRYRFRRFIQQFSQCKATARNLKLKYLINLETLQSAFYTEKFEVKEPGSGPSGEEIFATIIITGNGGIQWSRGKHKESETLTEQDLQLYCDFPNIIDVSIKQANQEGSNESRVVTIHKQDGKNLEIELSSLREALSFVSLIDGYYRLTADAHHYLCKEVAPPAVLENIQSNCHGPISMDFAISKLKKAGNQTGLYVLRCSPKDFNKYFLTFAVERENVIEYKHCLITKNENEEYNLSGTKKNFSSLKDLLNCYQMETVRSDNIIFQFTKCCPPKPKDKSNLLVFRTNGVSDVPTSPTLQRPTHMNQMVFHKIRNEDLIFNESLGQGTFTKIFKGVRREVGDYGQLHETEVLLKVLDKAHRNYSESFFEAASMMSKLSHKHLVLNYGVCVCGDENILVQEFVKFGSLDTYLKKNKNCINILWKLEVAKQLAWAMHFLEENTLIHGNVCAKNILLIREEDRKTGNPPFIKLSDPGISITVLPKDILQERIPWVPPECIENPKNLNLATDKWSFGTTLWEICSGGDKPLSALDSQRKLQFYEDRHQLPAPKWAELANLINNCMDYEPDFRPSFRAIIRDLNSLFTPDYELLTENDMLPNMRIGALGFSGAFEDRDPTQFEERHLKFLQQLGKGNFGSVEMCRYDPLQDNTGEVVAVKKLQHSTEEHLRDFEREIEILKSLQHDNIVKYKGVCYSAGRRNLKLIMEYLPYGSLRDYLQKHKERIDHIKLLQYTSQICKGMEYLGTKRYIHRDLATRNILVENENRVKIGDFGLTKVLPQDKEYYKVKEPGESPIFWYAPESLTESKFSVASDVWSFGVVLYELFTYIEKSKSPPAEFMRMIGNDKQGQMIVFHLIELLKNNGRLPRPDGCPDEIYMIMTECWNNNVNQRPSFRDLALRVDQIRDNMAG

Take `O=C(c1ccc(-c2cnc3ccc(NCC4CC4)nn23)cc1)N(CCO)C[C@@H]1C[C@@H](F)CN1`: the IC50 (as a rule, the concentration that inhibits the measured activity by half) in data set [1] is 0.015 µM; in [2] it was 0.68 µM. In addition, in data set [3], the Papp came to 15 ×10⁻⁶ cm/s.
For `O=C(NC[C@@H]1CCCN1)c1ccc(-c2cnc3ccc(NCC4CC4)nn23)cc1`, in data set [2], the 50% inhibitory concentration (IC50) is 6.8 µM. In data set [3], the Papp is < 2 ×10⁻⁶ cm/s. Further, the inhibition (as a rule, the percentage by which the read-out fell short of the control) in data set [4] was “inactive”. Also, the Cp in [5] worked out at 0.0075 µg/mL. For the same compound, the remaining at 0.5 h, 1 µM in [6] was determined as 77%. For the same compound, the inhibition in [7], in data set [8] and in [9] was > 90% each time.
As to `CC(=O)Nc1ccc(CN(C[C@@H]2C[C@@H](F)CN2)C(=O)c2ccc(-c3cnc4ccc(NCC5CC5)nn34)cc2)cc1`, the concentration for half-maximal inhibition (IC50) in data set [1] was 0.015 µM; in [2], 2.7 µM. Besides, the Papp in data set [3] was < 2 ×10⁻⁶ cm/s.
For the compound `O=C(c1ccc(-c2cnc3ccc(NCC4CC4)nn23)cc1)N(Cc1ccccc1)C[C@@H]1C[C@@H](F)CN1`, the IC50 in data set [1] was 0.012 µM; in data set [2], 0.4 µM. Besides, the Papp in data set [3] was > 50 ×10⁻⁶ cm/s.
On the same counts, the results for `O=C(c1ccc(-c2cnc3ccc(NCC4CC4)nn23)cc1)N(C/C=C/c1ccccc1)C[C@@H]1C[C@@H](F)CN1` are 0.013 µM, 0.95 µM and > 50 ×10⁻⁶ cm/s.
In turn, `O=C(c1ccc(-c2cnc3ccc(NCC4CC4)nn23)cc1)N(C[C@@H]1C[C@@H](F)CN1)c1ccccc1` returned an IC50 in data set [1] of 7.3 µM.
For the compound `O=C(O)CN(C[C@@H]1C[C@@H](F)CN1)C(=O)c1ccc(-c2cnc3ccc(NCC4CC4)nn23)cc1`, the IC50 worked out at 0.11 µM in data set [1] and 3.9 µM in data set [2]. Moreover, the Papp in data set [3] worked out at 14 ×10⁻⁶ cm/s.
On to `O=C(c1ccc(-c2cnc3ccc(NCC4CC4)nn23)cc1)N(Cc1ccc(Cl)cc1)C[C@@H]1C[C@@H](F)CN1`, for which the IC50 in [1] was 0.017 µM; in data set [2], 1.2 µM. Further, the Papp in data set [3] is 39 ×10⁻⁶ cm/s. Further, the inhibition in vivo (in general, the drop in the measured response relative to a control, in per cent) at 30 mg/kg in [4] was determined as 61%. In data set [5], this compound registered a Cp of 0.45 µg/mL. The remaining at 0.5 h, 1 µM in data set [6] came to 28%.
For the compound `CCN(C[C@@H]1C[C@@H](F)CN1)C(=O)c1ccc(-c2cnc3ccc(NCC4CC4)nn23)cc1`, the values for the IC50 in data set [1] and in data set [2] were 0.018 µM and 0.23 µM, respectively. The Papp in data set [3] stood at 42 ×10⁻⁶ cm/s. The inhibition in vivo at 30 mg/kg in [4] is 32%. Further, the Cp in data set [5] came to 0.15 µg/mL. Moreover, in data set [6], the remaining at 0.5 h, 1 µM was found to be 33%.
In the case of `CO[C@H]1CCN[C@@H]1CNC(=O)c1ccc(-c2cnc3ccc(NCC4CC4)nn23)cc1`, the IC50 is 0.023 µM in [1] and 2.1 µM in [2]. Besides, the Papp in [3] was 6.5 ×10⁻⁶ cm/s.
`CO[C@H]1CN[C@H](CNC(=O)c2ccc(-c3cnc4ccc(NCC5CC5)nn34)cc2)C1`: the IC50 came out at 0.071 µM in data set [1] and 2.7 µM in data set [2]. The Papp in data set [3] is < 2 ×10⁻⁶ cm/s.
In the case of `O=C(NC[C@H]1NCC[C@@H]1F)c1ccc(-c2cnc3ccc(NCC4CC4)nn23)cc1`, the concentration for half-maximal inhibition (IC50) in data set [1] came out at 0.021 µM; in data set [2], 1.2 µM.
Consider `CN(C[C@@H]1C[C@@H](F)CN1)C(=O)c1ccc(-c2cnc3ccc(NCC4CC4)nn23)cc1`, for which the results for the IC50 in [1] and in [2] were 0.042 µM and 0.48 µM, respectively. In addition, the Papp in [3] is > 50 ×10⁻⁶ cm/s. Further, the inhibition in vivo at 30 mg/kg in data set [4] turned out to be 26%. In [5], the Cp amounted to 0.34 µg/mL. The remaining at 0.5 h, 1 µM in data set [6] worked out at 50%.
For `O=C(O)c1ccc(CN(C[C@@H]2C[C@@H](F)CN2)C(=O)c2ccc(-c3cnc4ccc(NCC5CC5)nn34)cc2)cc1`, the IC50 in data set [1] was 0.017 µM; in [2], > 10 µM. Moreover, the Papp in [3] was < 2 ×10⁻⁶ cm/s.
On the same counts, the results for `CN(C[C@@H]1CCCN1)C(=O)c1ccc(-c2cnc3ccc(NCC4CC4)nn23)cc1` are 0.097 µM, 1.9 µM and 6.1 ×10⁻⁶ cm/s.
Turning to `O=C(c1ccc(-c2cnc3ccc(NCC4CC4)nn23)cc1)N(Cc1cccc(Cl)c1)C[C@@H]1C[C@@H](F)CN1`, the IC50 in data set [1] was 0.017 µM; in data set [2], 0.59 µM. For the same compound, the Papp in data set [3] is > 50 ×10⁻⁶ cm/s. In addition, the inhibition in vivo at 30 mg/kg in data set [4] came to 40%. Also, the Cp in [5] stood at 0.12 µg/mL. Also, the remaining at 0.5 h, 1 µM in data set [6] is 7%.
On to `CCCN(C[C@@H]1C[C@@H](F)CN1)C(=O)c1ccc(-c2cnc3ccc(NCC4CC4)nn23)cc1`, for which the IC50 in data set [1] stood at 0.016 µM; in data set [2], 0.17 µM. Also, the Papp in data set [3] is > 50 ×10⁻⁶ cm/s. Also, the inhibition in vivo at 30 mg/kg in data set [4] was determined as 52%. Further, the Cp in data set [5] is 0.16 µg/mL. For the same compound, in data set [6], the remaining at 0.5 h, 1 µM was determined as 33%.
In the case of `CN(C)CCNC(=O)c1ccc(-c2cnc3ccc(NCC4CC4)nn23)cc1`, the 50% inhibitory concentration (IC50) in data set [2] was 0.8 µM. Besides, the Papp in data set [3] was > 50 ×10⁻⁶ cm/s. For the same compound, the inhibition in vivo at 30 mg/kg in data set [4] worked out at 10%. Also, the Cp in data set [5] was 0.39 µg/mL. Further, the remaining at 0.5 h, 1 µM in [6] is 71%.
`O=C(NC[C@@H]1C[C@@H](F)CN1)c1ccc(-c2cnc3ccc(NCC4CC4)nn23)cc1`: the IC50 turned out to be 0.022 µM in [1] and 0.57 µM in [2]. For the same compound, the Papp in data set [3] was 36 ×10⁻⁶ cm/s. In [10], the inhibition was 80%.

The values above are taken from ChEMBL document CHEMBL1667807, “Discovery of imidazo[1,2-b]pyridazines as IKKβ inhibitors. Part 2: improvement of potency in vitro and in vivo” (Bioorg Med Chem Lett, 2011).
